High-throughput results as filed in PubChem.
Hits are enriched below; roughly 3.3% of the tested compounds scored in any of these assays.
STAT3 act: IL-6 driven STAT3 reporter potentiators, primary screen, U3A cells, luciferase, luminescence, MLSCN library; IL-6 STAT3-luciferase reporter; 100% = signal with IL-6 EC80 alone; activation (% of control), % at 5.6 µM; hit rate 0.91% among 190,000; AID 871, 2007;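 active = activation above the screen-wide mean of compound activation plus 3 SD, cut at about 130% in these data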;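 note: 0% = background luminescence of wells with medium and substrate only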
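Test system: STAT3-luciferase reporter U3A cells; Detection: reporter luminescence signal; Times: 1 h compound pre-exposure, 6 h IL-6 stimulation, 37 °C; Benchmarks: IL-6-only high control; Also added: IL-6 stimulus at 33 ng/mL final.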
ABCB6 inh MLPCN: ABCB6 transporter inhibitors, primary screen, K562-ABCB6 cells, flow cytometry, MLPCN library; ATP-binding cassette sub-family B member 6 (Homo sapiens), Q9NP58; K562-ABCB6 porphyrin accumulation, 1 h; active compounds read low; fluorescence ratio to DMSO, % at 10 µM; hit rate 0.19% among 360,000; AID 602162, 2011;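 active = fluorescence ratio to DMSO below 75%, the collection mean minus 3 SD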;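 note: signal is porphyrin accumulated inside mitochondria; 100% equals median channel fluorescence of DMSO control wells; lower ratio means ABCB6 inhibition with less porphyrin fluorescence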
AHR activator: AHR activators, primary screen, cell-based, luminescence, luciferase reporter, human | Aryl hydrocarbon receptor (Homo sapiens), P35869 | AHR-responsive luciferase reporter cells | activation, % at 5 µM | hit rate 2.5% among 320,000 | AID 2796, 2010; in the data active = activation above about 47%;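 note: 0% = vehicle wells and 100% = reference agonist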
Target sequence (P35869 whole entry, looked up): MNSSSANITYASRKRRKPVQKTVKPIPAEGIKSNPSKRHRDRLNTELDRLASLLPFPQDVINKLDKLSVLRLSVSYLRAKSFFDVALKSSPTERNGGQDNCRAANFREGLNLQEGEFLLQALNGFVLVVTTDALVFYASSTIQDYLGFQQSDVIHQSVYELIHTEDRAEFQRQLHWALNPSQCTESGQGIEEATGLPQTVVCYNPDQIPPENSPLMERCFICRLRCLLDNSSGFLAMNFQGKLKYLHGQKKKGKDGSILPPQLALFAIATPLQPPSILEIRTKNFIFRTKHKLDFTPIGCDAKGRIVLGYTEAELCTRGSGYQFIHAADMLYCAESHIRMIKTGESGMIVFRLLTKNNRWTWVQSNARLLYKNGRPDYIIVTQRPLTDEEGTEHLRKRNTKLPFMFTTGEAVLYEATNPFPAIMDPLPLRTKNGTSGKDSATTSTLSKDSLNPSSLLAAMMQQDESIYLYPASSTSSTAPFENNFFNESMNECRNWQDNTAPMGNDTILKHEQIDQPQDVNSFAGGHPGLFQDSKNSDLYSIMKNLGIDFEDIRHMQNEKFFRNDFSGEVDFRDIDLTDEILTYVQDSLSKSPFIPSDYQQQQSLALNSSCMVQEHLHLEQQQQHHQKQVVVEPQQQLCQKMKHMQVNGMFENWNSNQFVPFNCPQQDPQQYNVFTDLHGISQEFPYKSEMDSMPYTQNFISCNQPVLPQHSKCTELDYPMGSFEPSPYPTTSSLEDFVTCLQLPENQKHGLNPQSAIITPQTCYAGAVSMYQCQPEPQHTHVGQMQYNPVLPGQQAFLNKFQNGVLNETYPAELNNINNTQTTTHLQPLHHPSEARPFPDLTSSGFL
GAA850 FXN act: FXN promoter activators, primary screen, cell-based, luciferase luminescence, HEK293 lucGAA850; activation, % at 6 µM; HEK293 lucGAA850 FXN promoter luciferase reporter, 24 h; percent of 10 µM SAHA response; AID 540364, 2011; hit rate 0.56% among 360,000;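 active = activation above the average of all compounds screened plus 3 SD, cutoff fixed separately per campaign, cut at about 7.5% in these data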;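 note: 0% = DMSO wells and 100% = 10 µM SAHA wells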
ABCB6 inh CP1: ABCB6 transporter inhibitors, confirmation, K562-ABCB6 cells, flow cytometry, cherry pick 1 | shares compounds with ABCB6 inh MLPCN | K562-ABCB6 porphyrin accumulation, 1 h; active compounds read low | ratio response (% of DMSO), % at 10 µM | 700 tested, under 10 active;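 active = repeat-averaged ratio response below 75% of DMSO, the collection mean minus 3 SD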;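 note: median porphyrin fluorescence at 575 nm with 488 nm excitation from mitochondria; lower ratio means less porphyrin signal so ABCB6 inhibition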
* hit, by the source's call; nt = not tested or not shown.

SMILES | STAT3 act | ABCB6 inh MLPCN | AHR activator | GAA850 FXN act | ABCB6 inh CP1
COc1ccc(NC(=O)C2Cc3c(-c4cccc(NC(C)=O)c4)ccnc3O2)cc1 (stereo not drawn) | nt | 102.0 | nt | -4.4 | 103.0
CCCNC(=O)COC(=O)c1ccccc1C(=O)c1ccc(Cl)c([N+](=O)[O-])c1 | 93.4 | 57.0* | -1.4 | -1.9 | 93.0
CCOC(=O)N1CCN(C(=O)c2cc3cc(Cl)ccc3[nH]2)CC1 | nt | 96.0 | nt | 0.8 | nt
CC(=O)Nc1ccc(NC(=O)C2Cc3c(-c4cccc(C(C)=O)c4)ccnc3O2)cc1 (stereo not drawn) | nt | 102.0 | nt | -0.8 | 102.0
CCCCN(C(=O)c1cc(-c2ccncc2)nc2ccccc12)c1c(N)n(CC(C)C)c(=O)[nH]c1=O | nt | 51.0* | 4.3 | 1.6 | 100.0
Cc1cccn2c(=O)c3cc(S(=O)(=O)c4ccccc4)c(=N)n(Cc4ccco4)c3nc12 | 93.8 | 66.0* | -6.0 | -0.5 | 104.0
Cc1cc(C)c(NC(=O)CNC(=O)COC(=O)Cc2cccs2)c(C)c1 | nt | 93.0 | 2.7 | 1.5 | nt
COc1cccc(-c2nnc(-c3ccco3)o2)c1 | 95.7 | 67.0* | 51.3* | 2.2 | 97.0
COCCN(C(=O)c1cc(-c2ccncc2)nc2ccccc12)c1c(N)n(CC(C)C)c(=O)[nH]c1=O | nt | 101.0 | 4.2 | 2.6 | nt
Cc1ccc(S(=O)(=O)N2C[C@H]3C(=O)C[C@@H](c4ccccc4)N(S(=O)(=O)c4ccccc4C)[C@H]3C[C@H]2c2ccccc2)cc1 | nt | 98.0 | nt | nt | nt
COc1cc(CNc2ncnc3c2ncn3[C@H]2CN(Cc3ccco3)C[C@@H](CO)O2)cc(OC)c1OC | nt | 94.0 | nt | -1.0 | nt
O=C(NCc1ccc(F)cc1Cl)C1CCN(S(=O)(=O)N2CCC3(CC2)OCCO3)CC1 | 100.2 | 69.0* | -1.7 | -0.2 | 96.0
COCC(C)n1c(SCC(=O)N(C)C2CCS(=O)(=O)C2)nc2ccccc2c1=O (stereo not drawn) | 93.3 | 98.0 | -0.6 | 2.3 | nt
Cc1ccc(C)c(OCC(=O)NNC(=O)CCN2CCN(c3ccccc3)CC2)c1 | nt | 98.0 | -1.2 | 1.1 | nt
CC(=O)Nc1ccc(OC(=O)c2c(-c3ccccc3Cl)noc2C)cc1 | 99.1 | 70.0* | -0.5 | 0.9 | 99.0
O=C(c1ccc(S(=O)(=O)Nc2ccc(F)cc2)cc1)N1CCN(c2ccccn2)CC1 | 81.6 | 293.0 | 16.8 | -0.9 | nt
CCCOc1ccc(-c2nc(=S)[nH][nH]2)cc1 | 103.0 | 69.0* | 8.4 | 3.6 | 99.0
COc1ccc(C(=O)NC2=NCCS2)cc1 | nt | 74.0* | 12.7 | 5.1 | 97.0
N#Cc1nn(-c2ccccc2)nc1N1CCCCC1 | 96.0 | 69.0* | 0.9 | 3.6 | 95.0
CCC(C(=O)Nc1cc(Cl)ccc1OC)c1ccccc1 (stereo not drawn) | 103.3 | 105.0 | 3.6 | 2.5 | nt
CC(C)c1ccc(NC(=O)C2Cc3c(-c4ccc5c(c4)OCO5)ccnc3O2)cc1 (stereo not drawn) | nt | 94.0 | nt | 0.9 | nt
COc1cccc(-c2noc(CCC(=O)NC3CCCC3)n2)c1 | nt | 104.0 | nt | 0.1 | nt
CCc1ccc(CNC(=O)C2Cc3cc(S(=O)(=O)N4CCCC4)ccc3N2C(C)=O)cc1 (stereo not drawn) | nt | 5.0* | 3.0 | 0.9 | 99.0
CC1CCN(C(=O)c2ccc(NC(=O)c3cccs3)cc2)CC1 | nt | 53.0* | 0.1 | -1.1 | 102.0
CS(=O)(=O)O/N=C1\CCCCC1c1ccc([N+](=O)[O-])cc1[N+](=O)[O-] (stereo not drawn) | nt | 103.0 | 1.2 | 1.9 | nt
SMILES | STAT3 act | ABCB6 inh MLPCN | AHR activator | GAA850 FXN act | ABCB6 inh CP1
CC(=O)N1CCSc2ccc(S(=O)(=O)NCCc3ccc(Cl)cc3)cc21 | nt | 100.0 | 2.9 | -1.5 | nt
Cc1cccc(NC(=O)c2oc3ccc(S(=O)(=O)N4CCOCC4)cc3c2C)c1C | 101.5 | 68.0* | 2.4 | -1.7 | 99.0
Cc1ccc(NC(=O)c2oc3ccc(S(=O)(=O)N4CCOCC4)cc3c2C)c(C)c1 | 93.0 | 100.0 | -0.9 | 0.8 | nt
COc1ccc(NC(=O)C2Cc3c(-c4cccc(F)c4)ccnc3O2)cc1OC (stereo not drawn) | nt | 69.0* | nt | -0.2 | 103.0
Cc1ccc(-c2csc3ncnc(NCCN4CCOCC4)c23)cc1 | 100.1 | 96.0 | 0.9 | -2.6 | nt
Cc1nnc(C)n1N1C(=O)c2cccc3cccc(c23)C1=O | 97.7 | 89.0 | 0.0 | 1.2 | nt
Cc1ccc(S(=O)(=O)Nc2cccc3cccnc23)cc1 | 103.5 | 101.0 | 3.4 | -16.4 | nt
CCn1c(=O)n(CC)c2cc(N3CCCC3)c(NC(=O)c3ccccc3C)cc21 | nt | 64.0* | 5.2 | 0.9 | 98.0
CC(=O)Nc1ccc(NC(=O)C(Cc2ccccc2)NC(=O)C2CCC(C)CC2)cc1 (stereo not drawn) | 102.8 | 92.0 | -2.5 | -0.4 | nt
CC(=O)Nc1ccc(NC(=O)C2Cc3c(-c4cccc(NC(C)=O)c4)ccnc3O2)cc1 (stereo not drawn) | nt | 97.0 | nt | 1.8 | nt
CC(=O)c1cccc(-c2ccnc3c2CC(C(=O)Nc2ccc4c(c2)OCO4)O3)c1 (stereo not drawn) | nt | 98.0 | nt | -5.4 | 102.0
CC1(C)CNC(=O)CC(C)(C)N1 | 93.9 | 100.0 | -1.6 | -1.3 | nt
Cc1cccc(C)c1OCCOC(=O)c1cccc(S(=O)(=O)N2CCOCC2)c1 | nt | 71.0* | -1.2 | 1.1 | 100.0
COc1ccc(C(=O)N2CCN=C2c2ccccc2)cc1OC | 97.2 | 73.0* | 8.1 | 3.2 | 100.0
Cc1cccc(C2c3[nH]c4ccccc4c3CCN2C(=O)c2cc(C(C)C)nc(N)n2)n1 (stereo not drawn) | 129.9 | 86.0 | 14.8 | -0.7 | nt
CCOc1ccc(C(C(=O)NCC2CCCO2)N(Cc2cccnc2)C(=O)c2snc(C(N)=O)c2N)cc1 (stereo not drawn) | nt | 74.0* | nt | -0.7 | 102.0
CC(=O)c1ccc(Nc2nc(-c3cccnc3)cs2)cc1 | nt | 98.0 | nt | 4.5 | nt
COc1ccc(C(=O)Nn2c(C)nc3ccccc3c2=O)cc1 | nt | 74.0* | 1.4 | 0.3 | 100.0
Cc1cc(C)n(C(=O)CSc2ccc(Cl)cc2)n1 | 102.2 | 93.0 | -1.0 | 0.8 | nt
CSc1ccc(-c2cccc3nncn23)cc1 | nt | 65.0* | nt | 3.6 | 98.0
O=S(=O)(NCC1CCCO1)c1cc(Cl)ccc1Br (stereo not drawn) | 100.5 | 24.0* | 0.6 | 1.7 | 100.0
Nc1ccccc1C(=O)NNC1=C(C(=O)C(F)(F)F)CCC1 | nt | 98.0 | 15.5 | 2.3 | nt
CC(=O)c1cccc(CN2CCN(CC(C)C)C(CCO)C2)c1 (stereo not drawn) | 97.5 | 99.0 | 1.2 | -0.9 | nt
COc1ccc([N+](=O)[O-])cc1NC(=O)C1CCCO1 (stereo not drawn) | 102.8 | 71.0* | -0.8 | 3.2 | 101.0
CC(=O)Nc1cc(-c2ccc(CO)cc2)cn2c(-c3ccc(F)c(Cl)c3)cnc12 | nt | 113.0 | nt | 1.1 | nt
Cc1ccccc1CNC(=O)CCNS(=O)(=O)c1ccc(OC(F)(F)F)cc1 | nt | 100.0 | 0.5 | 0.0 | nt
